Calls of active or inactive are those of the source. The calls are words filed in the database; no cut-off is given here.
Assays:
Uncharacterized protein [1] = target: T1, Uncharacterized protein (Sus scrofa, UniProt I3LIR5); assay: Inhibition of pig kidney trehalase after 10 to 30 mins
T1 sequence (I3LIR5 whole entry): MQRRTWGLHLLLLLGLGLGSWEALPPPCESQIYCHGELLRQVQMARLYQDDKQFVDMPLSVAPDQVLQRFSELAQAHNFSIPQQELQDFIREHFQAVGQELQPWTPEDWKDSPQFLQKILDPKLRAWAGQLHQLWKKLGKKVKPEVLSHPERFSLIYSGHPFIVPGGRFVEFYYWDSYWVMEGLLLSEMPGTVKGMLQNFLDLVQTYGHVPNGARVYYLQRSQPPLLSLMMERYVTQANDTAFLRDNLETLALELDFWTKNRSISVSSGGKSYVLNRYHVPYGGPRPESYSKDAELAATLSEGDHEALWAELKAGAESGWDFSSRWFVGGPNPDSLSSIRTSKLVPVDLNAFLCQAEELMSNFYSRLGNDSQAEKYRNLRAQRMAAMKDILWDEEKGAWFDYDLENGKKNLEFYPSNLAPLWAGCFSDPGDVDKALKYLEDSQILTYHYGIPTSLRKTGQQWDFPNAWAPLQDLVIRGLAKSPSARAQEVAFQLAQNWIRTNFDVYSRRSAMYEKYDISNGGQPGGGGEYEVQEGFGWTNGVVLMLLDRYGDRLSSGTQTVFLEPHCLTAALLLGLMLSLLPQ

[2] = Inhibition of jack beans alpha-mannosidase at 2 mM after 10 to 30 mins; set-up: species or system Canavalia ensiformis
[3] = Inhibition of Aspergillus niger amyloglucosidase at 2 mM after 10 to 30 mins
[4] = Inhibition of Helix pomatia beta-mannosidase at 2 mM after 10 to 30 mins
[5] = Inhibition of Penicillium decumbens naringinase after 10 to 30 mins
[6] = target: Alpha-galactosidase (Coffea arabica) (UniProt Q42656); assay: Inhibition of green coffee bean alpha-galactosidase at 2 mM after 10 to 30 mins
Sequence of Alpha-galactosidase (Coffea arabica) (Q42656 16-378 limits assumed): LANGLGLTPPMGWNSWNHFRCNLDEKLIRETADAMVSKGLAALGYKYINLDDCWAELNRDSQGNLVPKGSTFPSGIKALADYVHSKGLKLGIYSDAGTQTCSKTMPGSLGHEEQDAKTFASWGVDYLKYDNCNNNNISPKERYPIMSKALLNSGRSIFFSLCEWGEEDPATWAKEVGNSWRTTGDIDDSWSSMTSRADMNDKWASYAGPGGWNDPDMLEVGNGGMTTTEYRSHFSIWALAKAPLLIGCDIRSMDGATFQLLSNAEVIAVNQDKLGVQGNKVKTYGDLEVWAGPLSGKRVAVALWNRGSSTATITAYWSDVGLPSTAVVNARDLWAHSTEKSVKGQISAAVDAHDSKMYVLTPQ

[7] = Inhibition of almond beta-glucosidase at pH 7.3 after 10 to 30 mins; set-up: species or system Prunus dulcis
[8] = target: Oligo-1,6-glucosidase IMA1 (Saccharomyces cerevisiae S288c) (UniProt P53051); assay: Inhibition of yeast isomaltase at 2 mM after 10 to 30 mins
Sequence of Oligo-1,6-glucosidase IMA1 (Saccharomyces cerevisiae S288c) (P53051 whole entry): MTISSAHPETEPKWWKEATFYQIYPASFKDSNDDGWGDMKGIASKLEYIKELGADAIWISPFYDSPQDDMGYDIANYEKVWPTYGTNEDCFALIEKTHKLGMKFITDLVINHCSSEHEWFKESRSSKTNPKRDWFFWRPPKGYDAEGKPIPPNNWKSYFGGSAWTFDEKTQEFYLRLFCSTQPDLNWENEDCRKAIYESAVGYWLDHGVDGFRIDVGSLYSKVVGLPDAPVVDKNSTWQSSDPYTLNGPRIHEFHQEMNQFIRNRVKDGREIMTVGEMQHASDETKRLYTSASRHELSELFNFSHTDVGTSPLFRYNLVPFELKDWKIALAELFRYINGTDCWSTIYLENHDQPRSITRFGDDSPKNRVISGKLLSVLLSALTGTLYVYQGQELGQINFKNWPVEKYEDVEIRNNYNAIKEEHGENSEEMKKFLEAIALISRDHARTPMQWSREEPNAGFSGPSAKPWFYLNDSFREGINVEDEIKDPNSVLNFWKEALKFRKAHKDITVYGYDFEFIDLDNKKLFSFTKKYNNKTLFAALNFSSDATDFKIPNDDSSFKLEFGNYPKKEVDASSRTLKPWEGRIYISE

Alpha-glucosidase MAL12 [9] = target: T2, Alpha-glucosidase MAL12 (Saccharomyces cerevisiae S288c, UniProt P53341); assay: Inhibition of yeast alpha-glucosidase at 2 mM after 10 to 30 mins
T2 sequence (P53341 whole entry): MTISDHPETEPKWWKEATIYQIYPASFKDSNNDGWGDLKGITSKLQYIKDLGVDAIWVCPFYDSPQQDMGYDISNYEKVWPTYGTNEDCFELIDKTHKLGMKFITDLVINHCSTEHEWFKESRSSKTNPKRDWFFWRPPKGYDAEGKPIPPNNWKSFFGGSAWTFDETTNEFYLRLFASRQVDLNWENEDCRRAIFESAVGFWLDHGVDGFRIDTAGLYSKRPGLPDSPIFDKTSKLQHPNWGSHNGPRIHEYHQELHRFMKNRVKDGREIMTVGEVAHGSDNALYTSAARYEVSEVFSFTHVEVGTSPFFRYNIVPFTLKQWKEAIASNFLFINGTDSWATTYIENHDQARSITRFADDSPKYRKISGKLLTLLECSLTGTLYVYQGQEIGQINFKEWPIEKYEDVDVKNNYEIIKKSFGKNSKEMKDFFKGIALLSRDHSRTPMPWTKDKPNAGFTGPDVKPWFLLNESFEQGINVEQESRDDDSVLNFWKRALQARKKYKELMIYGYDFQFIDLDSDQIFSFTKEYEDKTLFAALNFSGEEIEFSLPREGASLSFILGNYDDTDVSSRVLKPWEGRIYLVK

Glucosylceramidase = target: T3, Glucosylceramidase (Bos taurus, UniProt Q2KHZ8); assay: Inhibition of bovine liver beta-glucosidase at 2 mM after 10 to 30 mins
T3 sequence (Q2KHZ8 whole entry): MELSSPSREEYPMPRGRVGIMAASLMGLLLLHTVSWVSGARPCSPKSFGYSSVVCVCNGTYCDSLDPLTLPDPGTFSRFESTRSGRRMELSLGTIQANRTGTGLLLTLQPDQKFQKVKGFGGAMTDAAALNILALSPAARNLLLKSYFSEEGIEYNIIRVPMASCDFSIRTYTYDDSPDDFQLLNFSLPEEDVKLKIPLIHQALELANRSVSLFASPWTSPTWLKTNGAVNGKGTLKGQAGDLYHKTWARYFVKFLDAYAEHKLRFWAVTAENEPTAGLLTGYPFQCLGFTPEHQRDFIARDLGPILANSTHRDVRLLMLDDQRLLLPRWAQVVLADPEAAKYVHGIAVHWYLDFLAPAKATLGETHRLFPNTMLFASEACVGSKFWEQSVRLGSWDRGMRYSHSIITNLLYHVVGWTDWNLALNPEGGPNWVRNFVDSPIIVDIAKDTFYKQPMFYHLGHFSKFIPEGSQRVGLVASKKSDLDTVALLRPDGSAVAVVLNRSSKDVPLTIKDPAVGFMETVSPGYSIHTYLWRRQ

[10] = Inhibition of jack beans alpha-mannosidase after 10 to 30 mins; set-up: species or system Canavalia ensiformis
Alpha-glucosidase MAL12 [11] = target: T2, Alpha-glucosidase MAL12; assay: Inhibition of yeast alpha-glucosidase after 10 to 30 mins
[12] = Inhibition of Helix pomatia beta-mannosidase after 10 to 30 mins
Uncharacterized protein [13] = target: T1, Uncharacterized protein; assay: Inhibition of pig kidney trehalase at 2 mM after 10 to 30 mins
[14] = Inhibition of Aspergillus niger amyloglucosidase after 10 to 30 mins
[15] = Binding affinity to almond beta-glucosidase by FRET assay; set-up: species or system Prunus dulcis
Procedure, shortened: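 Direct titration: almond β-glucosidase 1.25 µM in 0.05 M potassium phosphate pH 7.3, 37 °C. Inhibitor stock (50 µM, made in the enzyme solution) added portion-wise to ~6 µM. Excitation 280 nm. Tryptophan emission read at 339 nm and dansyl emission at 515 nm at 10–15 ratios. Kd from least-squares fit to a 1:1 model. Reverse titration (enzyme into 1.0 µM inhibitor, 515 nm) gave confirmation.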

| Ki (Uncharacterized protein [1]) [µM] | Ki [2] | Ki [3] | Ki [4] | Ki [5] [µM] | inhibition [6] | Ki [7] [µM] | inhibition [8] | Ki (Alpha-glucosidase MAL12 [9]) | Ki (Glucosylceramidase) | Ki [10] [µM] | Ki (Alpha-glucosidase MAL12 [11]) [µM] | Ki ([12]; read-out: Ki) [µM] | Ki (Uncharacterized protein [13]) | Ki [14] [µM] | Ki [12] | Kd [15] [µM] | SMILES |
| --- | --- | --- | --- | --- | --- | --- | --- | --- | --- | --- | --- | --- | --- | --- | --- | --- | --- |
| 116 | Not Active | Not Active | Not Active | 1.8 | inactive | 12.8 | inactive | Not Active | Not Active | – | – | – | – | – | – | – | Cl.NCCCC/N=C1\SC[C@@H]2[C@@H](O)[C@H](O)[C@@H](O)[C@@H](O)N12 |
| – | – | Not Active | – | 1.2 | inactive | 0.55 | inactive | – | – | 235 | 714 | 522 | Not Active | – | – | – | CN(C)c1ccc(-c2cnc(-c3ccc(S(=O)(=O)NCCCC/N=C4\SC[C@@H]5[C@@H](O)[C@H](O)[C@@H](O)[C@@H](O)N45)cc3)o2)cc1 |
| 28.2 | – | – | – | 0.072 | inactive | 0.45 | inactive | – | – | 199 | 313 | 11 | – | 167 | – | – | CCN(CC)c1ccc2cc(C(=O)NCCCC/N=C3\SC[C@@H]4[C@@H](O)[C@H](O)[C@@H](O)[C@@H](O)N34)c(=O)oc2c1 |
| 13.4 | Not Active | – | – | 0.23 | inactive | 0.76 | inactive | Not Active | – | – | – | – | – | – | Not Active | – | CCCCCCCC/N=C1\SC[C@@H]2[C@@H](O)[C@H](O)[C@@H](O)[C@@H](O)N12 |
| 293 | Not Active | Not Active | – | 0.21 | inactive | 0.36 | inactive | – | – | – | 246 | 387 | – | – | – | 0.2 | CN(C)c1cccc2c(S(=O)(=O)NCCCC/N=C3\SC[C@@H]4[C@@H](O)[C@H](O)[C@@H](O)[C@@H](O)N34)cccc12 |

— ChEMBL document CHEMBL1268950, “Fluorescent-tagged sp2-iminosugars with potent β-glucosidase inhibitory activity” (Bioorg Med Chem, 2010)
